{"source": "paper PMC3530835", "about": "(Journal of medicinal chemistry, 2012)", "key": {"[1]": {"target": "T1, PfGluPho (PfG6PD) (Plasmodium falciparum, UniProt Q8IKU0)", "T1 sequence (Q8IKU0 1-910)": "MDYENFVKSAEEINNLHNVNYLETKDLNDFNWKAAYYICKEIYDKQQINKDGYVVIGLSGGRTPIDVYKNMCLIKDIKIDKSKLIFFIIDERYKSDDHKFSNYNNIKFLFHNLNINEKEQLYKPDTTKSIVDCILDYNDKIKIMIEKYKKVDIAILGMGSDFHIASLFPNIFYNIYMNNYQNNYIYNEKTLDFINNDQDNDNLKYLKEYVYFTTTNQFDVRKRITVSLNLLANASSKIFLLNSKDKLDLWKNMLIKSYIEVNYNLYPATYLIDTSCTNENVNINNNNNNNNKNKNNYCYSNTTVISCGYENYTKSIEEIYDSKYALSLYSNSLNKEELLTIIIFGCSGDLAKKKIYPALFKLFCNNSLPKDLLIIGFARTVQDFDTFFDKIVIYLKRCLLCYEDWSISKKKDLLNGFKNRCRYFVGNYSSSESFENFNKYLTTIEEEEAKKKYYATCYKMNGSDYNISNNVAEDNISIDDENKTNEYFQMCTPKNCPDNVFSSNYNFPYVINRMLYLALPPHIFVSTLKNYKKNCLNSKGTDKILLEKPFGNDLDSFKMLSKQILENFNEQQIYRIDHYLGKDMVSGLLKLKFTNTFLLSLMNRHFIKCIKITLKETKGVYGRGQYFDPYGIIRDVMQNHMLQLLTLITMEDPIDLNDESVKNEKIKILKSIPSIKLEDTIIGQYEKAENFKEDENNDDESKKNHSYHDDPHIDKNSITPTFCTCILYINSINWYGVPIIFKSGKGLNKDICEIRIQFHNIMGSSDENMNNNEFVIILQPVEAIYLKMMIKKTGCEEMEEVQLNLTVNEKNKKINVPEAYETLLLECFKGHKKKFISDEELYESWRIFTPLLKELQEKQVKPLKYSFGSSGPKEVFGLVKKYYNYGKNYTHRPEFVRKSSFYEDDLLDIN", "assay": "Orthogonal PfGluPho assay, direct detection of NADPH", "type": "biochemical", "conditions": "Potency PfG6PD NADPH Kinetic"}, "[2]": {"target": "T1, PfGluPho (PfG6PD)", "assay": "PfGluPho primary dose response assay, resazurin/diaphorase-coupled", "type": "biochemical", "conditions": "for Decrease in potency relative to 5a: vs. 5a, Table 2"}, "[3]": {"assay": "Chemical stability", "type": "physicochemical", "conditions": "10 μM, 1% DMSO, 5 equivalents of GSH, PBS pH 7.4, 23 °C, duration of the study"}, "[4]": {"target": "hG6PD (Homo sapiens, UniProt P11413)", "sequence (P11413 whole entry)": "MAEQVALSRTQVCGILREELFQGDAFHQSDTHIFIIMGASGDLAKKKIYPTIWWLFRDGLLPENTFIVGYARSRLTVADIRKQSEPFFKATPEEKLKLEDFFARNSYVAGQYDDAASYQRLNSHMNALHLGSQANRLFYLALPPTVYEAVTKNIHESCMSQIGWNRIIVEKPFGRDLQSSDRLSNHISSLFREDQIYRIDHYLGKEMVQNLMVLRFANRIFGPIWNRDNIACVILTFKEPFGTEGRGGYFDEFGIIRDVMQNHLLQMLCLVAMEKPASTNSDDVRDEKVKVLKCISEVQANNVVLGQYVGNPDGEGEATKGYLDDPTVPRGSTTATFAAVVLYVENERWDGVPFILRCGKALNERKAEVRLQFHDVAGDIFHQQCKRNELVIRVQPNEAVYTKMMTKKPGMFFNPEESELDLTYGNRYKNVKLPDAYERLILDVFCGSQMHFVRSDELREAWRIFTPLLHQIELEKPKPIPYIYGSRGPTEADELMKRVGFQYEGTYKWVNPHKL", "assay": "hG6PD counter screen", "type": "biochemical", "conditions": "Figure 3"}, "[5]": {"test_system": "P. falciparum", "assay": "P. falciparum in culture", "type": "cell-based", "conditions": "Plasmodium falciparum, read-out: IC50 against P. falciparum in culture", "summary_of_the_method": "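Chloroquine-sensitive 3D7 and chloroquine-resistant Dd2 blood-stage strains. Infected RBCs seeded at 0.25% parasitemia (>70% rings) and 1.25% hematocrit in hypoxanthine-free medium, with varying test compound concentrations and a chloroquine control. Incubated 72 hours. Growth was read as 3H-hypoxanthine incorporation, and IC50 was derived by non-linear regression.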"}, "[6]": {"assay": "Aqueous solubility", "type": "physicochemical"}, "[7]": {"target": "PfGluPho (Plasmodium falciparum, UniProt Q8IKU0)", "assay": "Mechanism of inhibition", "type": "biochemical", "summary_of_the_method": "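Test compound, titrated in DMSO, and G6P or NADP+ varied together. Substrate solution final: 3.3 mM MgCl2, 1 mM TCEP, 0.05 M Tris, plus 5 μM NADP+ (G6P titration) or 25 μM G6P (NADP+ titration). Reaction started with PfGluPho (final 0.2 μg/mL) in 0.005% Tween 20. NADPH fluorescence (ex340/em460) monitored over 10 min; initial slopes taken.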"}, "[8]": {"conditions": "Potency PfG6PD Primary Assay, Table 6, Ave. ± S.E.M."}, "[9]": {"conditions": "Potency PfG6PD Primary Assay, Table 5, Ave. ± S.E.M."}, "[10]": {"conditions": "PfG6PD IC50, Table 3, necessity of styryl moiety"}}}
{"smiles": "COc1ccc(/C=C2\\Sc3ccc(C(=O)NCCN4CCCCCC4)cc3NC2=O)cc1", "note": "[Compound 38]", "values": [{"measurement": "IC50", "setting": "[1]; Table 6", "result": "> 80", "unit": "µM"}, {"measurement": "IC50", "setting": "[2]; [8]", "result": "> 80", "unit": "µM"}]}
{"smiles": "COc1cccc(/C=C2\\Sc3ccc(C(=O)NCCN4CCCCCC4)cc3NC2=O)c1", "note": "[Compound 37]", "values": [{"measurement": "IC50", "setting": "[2]; [8]", "result": "> 80", "unit": "µM"}]}
{"smiles": "CN(C)c1ccccc1CNC(=O)c1ccc2c(c1)NC(=O)/C(=C/c1ccccc1F)S2", "note": "[Compound 42]", "values": [{"measurement": "IC50", "setting": "[2]; [8]", "result": "> 80", "unit": "µM"}]}
{"smiles": "COc1ccc(/C=C2\\Sc3ccc(C(=O)NCCN4CCCC4)cc3NC2=O)cc1", "note": "[Compound 30]", "values": [{"measurement": "IC50", "setting": "[1]; Table 6", "result": "> 80", "unit": "µM"}]}
{"smiles": "O=C1Nc2cc(C(=O)NCCN3CCOCC3)ccc2S/C1=C\\c1ccccc1F", "note": "[Compound 34]", "values": [{"measurement": "IC50", "setting": "[1]; Table 6", "result": "> 80", "unit": "µM"}, {"measurement": "IC50", "setting": "[2]; [8]", "result": "> 80", "unit": "µM"}]}
{"smiles": "O=C1Nc2cc(C(=O)NCCN3CCCCCC3)ccc2S/C1=C\\c1ccccc1Cl", "note": "[Compound 36]", "values": [{"measurement": "IC50", "setting": "[1]; Table 6", "result": "> 80", "unit": "µM"}]}
{"smiles": "COc1ccc(/C=C2\\Sc3ccc(C(=O)NCCN(C)C)cc3NC2=O)cc1", "note": "[Compound 19]", "values": [{"measurement": "IC50", "setting": "[1]; Table 5", "result": "> 80", "unit": "µM"}, {"measurement": "IC50", "setting": "[2]; [9]", "result": "> 80", "unit": "µM"}]}
{"smiles": "CCN1CCCC1CNC(=O)c1ccc2c(c1)NC(=O)CS2", "note": "(stereo not drawn) [Compound 3d]", "values": [{"measurement": "PfG6PD activity (in words)", "setting": "[2]", "result": "complete loss of activity"}, {"measurement": "IC50", "setting": "[2]; [10]", "result": "> 80", "unit": "µM"}]}
{"smiles": "CCN1CCC[C@@H]1CNC(=O)c1ccc2c(c1)NC(=O)/C(=C/c1ccccc1F)S2", "note": "[Compound 11, (R,Z)-N-((1-ethylpyrrolidin-2-yl)methyl)-2-(2-fluorobenzylidene)-3-oxo-3,4-dihydro-2H-benzo[b][1,4]thiazine-6-carboxamide]", "values": [{"measurement": "Reactivity with GSH (in words)", "setting": "[3]", "result": "remained intact"}, {"measurement": "Selectivity for PfGluPho over hG6PD (in words)", "setting": "[4]", "result": "selective"}, {"measurement": "IC50", "setting": "[5]", "result": 2600, "unit": "nM"}, {"measurement": "solubility", "setting": "[6]; 1x PBS, pH 7.4", "result": 71, "unit": "µg/mL"}, {"measurement": "solubility", "setting": "[6]; pION's buffer, pH 5", "result": "> 126", "unit": "µg/mL"}, {"measurement": "solubility", "setting": "[6]; pION's buffer, pH 6.2", "result": "> 126", "unit": "µg/mL"}, {"measurement": "solubility", "setting": "[6]; pION's buffer, pH 7.4", "result": 29.4, "unit": "µg/mL"}, {"measurement": "Preference for the R-enantiomer versus the S-enantiomer", "setting": "[2]; 11 vs. 12, Table 4", "result": 8, "unit": "fold"}, {"measurement": "Type of inhibition vs. G6P", "setting": "[7]; G6P titration", "result": "competing with the substrate"}, {"measurement": "Type of inhibition vs. NADP+", "setting": "[7]; NADP+ titration", "result": "mixed-type inhibition"}]}
{"smiles": "CCN1CCCC1CNC(=O)c1ccc2c(c1)NC(=O)/C(=C/c1ccccc1OC)S2", "note": "(stereo not drawn) [Compound 5d]", "values": [{"measurement": "Decrease in potency relative to 5a", "setting": "[2]", "result": 5, "unit": "fold"}]}
{"smiles": "O=C1Nc2cc(C(=O)NCCN3CCCC3)ccc2S/C1=C\\c1ccccc1Cl", "note": "[Compound 31]", "values": [{"measurement": "IC50", "setting": "[1]; Table 6", "result": "> 80", "unit": "µM"}]}
{"smiles": "CC(C)(C)OC(=O)N1CCCC1CNC(=O)c1ccc2c(c1)NC(=O)/C(=C/c1ccccc1F)S2", "note": "(stereo not drawn) [Compound 14]", "values": [{"measurement": "PfG6PD activity (in words)", "setting": "[2]", "result": "inactive"}, {"measurement": "IC50", "setting": "[2]; Potency PfG6PD Primary Assay, Table 4, Ave. ± S.E.M.", "result": "> 80", "unit": "µM"}]}
{"smiles": "CCCN(CCC)CCNC(=O)c1ccc2c(c1)NC(=O)/C(=C/c1ccc(C)cc1)S2", "note": "[Compound 27]", "values": [{"measurement": "IC50", "setting": "[2]; [9]", "result": "> 80", "unit": "µM"}]}
{"smiles": "CCN1CCCC1CNC(=O)c1ccc2c(c1)NC(=O)/C(=C/c1ccccc1C)S2", "note": "(stereo not drawn) [Compound 5c]", "values": [{"measurement": "Decrease in potency relative to 5a", "setting": "[2]", "result": 3, "unit": "fold"}]}
{"smiles": "O=C1Nc2cc(C(=O)NCc3ccccc3)ccc2S/C1=C\\c1ccccc1F", "note": "[Compound 41]", "values": [{"measurement": "IC50", "setting": "[1]; Table 6", "result": "> 80", "unit": "µM"}, {"measurement": "IC50", "setting": "[2]; [8]", "result": "> 80", "unit": "µM"}]}
{"smiles": "CCCN(CCC)CCNC(=O)c1ccc2c(c1)NC(=O)/C(=C/c1ccccc1)S2", "note": "[Compound 26]", "values": [{"measurement": "IC50", "setting": "[2]; [9]", "result": "> 80", "unit": "µM"}]}
{"smiles": "CCN1CCCC1CNC(=O)c1ccc2c(c1)NC(=O)C(Cc1ccccc1F)S2", "note": "(stereo not drawn) [Compound 10]", "values": [{"measurement": "PfG6PD activity (in words)", "setting": "[2]", "result": "complete loss of activity"}, {"measurement": "IC50", "setting": "[2]; [10]", "result": "> 80", "unit": "µM"}]}
